Compound activity from PubChem.
Shown is part of a subset that was picked to be rich in hits.
GAA850 FXN act: FXN promoter activators, primary screen, cell-based, luciferase luminescence, HEK293 lucGAA850 | HEK293 lucGAA850 FXN promoter luciferase reporter, 24 h; percent of 10 µM SAHA response | activation, % at 6 µM | actives 0.56% (n = 360,000);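 active means activation above the average of all compounds screened plus 3 SD, cutoff fixed separately per campaign, cut at about 7.5% in these data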
XBP1 UPR activ: activators of adaptive XBP1 UPR arm, primary screen, cell-based, CHO-XBP1 luciferase reporter, luminescence, uHTS. IRE1-XBP1 UPR activation; percent of tunicamycin response, DMSO as zero. activation, % at 20 µM. actives 0.33% (n = 330,000);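 active means versus positive control, 20 µM dose yields 30% or more activation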
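Assay system: IRE1-XBP1 luciferase reporter CHO line. Input: 1000 cells/well. Buffer or medium: F12 with 10% serum. Doses: 20 µM, 1% DMSO. Times: overnight seeding at 37 °C, 6 h compound treatment at 37 °C. Technique: Steady-Glo luciferase glow luminescence, 10 min after reagent addition.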
CHOP inh: inhibitors of CHOP promoter induction, primary screen, cell-based, unfolded protein response, luciferase reporter; inhibition, % at 10 µM; CHO-K1 CHOP-promoter luciferase, tunicamycin-induced, 15-18 h; actives 3.8% (n = 220,000);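 active means compounds that reduced the stress-induced luciferase reporter signal by more than about 70% of percent inhibition, limit read from the data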
CHOP UPR activ: activators of apoptotic CHOP UPR arm, primary screen, cell-based, CHO-CHOP luciferase reporter, luminescence, uHTS; UPR activation; percent of tunicamycin response over DMSO baseline; activation, % at 10 µM; actives 0.34% (n = 330,000); AID 449763, 2010;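 active means at 10 µM dose, activation of 40% or more, normalized to positive control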
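Test system: CHO-CHOP cells, stable luciferase reporter of PERK-eIF2a-CHOP signalling | Quantity: 500 CHO-CHOP cells per well | Buffer or medium: F12 plus 10% serum | Compound dosing: 10 µM single point, 0.5% DMSO | Schedule: 6 h compound treatment, 37 °C | Signal: Luciferase luminescence | Control set: Tunicamycin high control, DMSO low control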
Numbers stand for hits; . = inactive; / = no result shown.

SMILES | GAA850 FXN act | XBP1 UPR activ | CHOP inh | CHOP UPR activ
Cc1ccccc1OCC(=O)OCC(=O)NC1CCCC(C)C1C (centres undefined) | . | / | / | /
CCNC(=S)N/N=C1\C(=O)c2cccc3cccc1c23 | . | . | . | .
O=C(NCCc1ccccc1)C1CC(=O)N(C2CCCC2)C1 (centres undefined) | . | . | / | .
Cc1cc(Cl)ccc1C(O)c1ncc(-c2cccc(C(F)(F)F)c2)[nH]1 (centres undefined) | . | / | / | /
COc1nc(C)ccc1-c1noc(-c2cccs2)n1 | . | . | . | .
CCOC(=O)c1csc(NC(=O)COc2ccc(Cl)cc2Cl)n1 | . | . | 71 | .
CCCCCOC(=O)c1ccc(NC(=O)c2ccco2)cc1 | . | . | 82 | .
Cc1ccc(NCc2ccccc2OCc2ccccc2F)cc1 | . | . | 85 | .
O=c1c2c(nc3n1CCCCC3)-c1ccccc1CC21CCCCC1 | . | . | . | .
CCCCCCCc1nc2c(=O)n(C)c3ccccc3c2o1 | . | . | 89 | .
CCOc1cccc(Cc2c[nH]c(=O)[nH]c2=O)c1 | . | / | / | /
CCc1nc2ccc(C(=O)N(C)CCCN(C)C)cn2c1N(C)Cc1cc2ccccc2s1 | . | / | / | /
Cc1nn(-c2nc(-c3ccco3)cc(C(F)(F)F)n2)c(C)c1Cl | . | . | 88.0 | .
O=C(Nc1ccc(Cl)c([N+](=O)[O-])c1)Nc1nc2ccccc2s1 | / | . | 92.2 | .
Cc1ccc(Cl)cc1-c1cc(C(=O)NCc2ccc(C(F)(F)F)cc2)[nH]n1 | . | / | / | /
C=C(C)CSc1nc(C)c(Cc2ccccc2)c(=O)[nH]1 | . | . | 76 | .
COc1ccc2nc(NC(=O)Nc3cccc4ccccc34)sc2c1 | . | . | 88 | .
COc1cc(/C=C/[N+](=O)[O-])ccc1OCc1cccc(C(=O)O)c1 | / | . | 77.1 | .
O=[N+]([O-])c1ccc(Oc2ccc(F)cc2)c2ccncc12 | . | . | 77 | .
O=C(CN1CCCC1)Nc1ccc(OCc2ccccc2)cc1 | . | . | . | .
CCc1ccc(/C=C2\SC(=S)N(CCCC(=O)Nc3nccs3)C2=O)cc1 | . | . | 78.4 | .
COc1ccc(S(=O)(=O)NC(=O)C2(C)CCN2C(=O)Cc2cc(F)ccc2F)cc1 (centres undefined) | . | / | / | /
CC1CCCCC12NC(=O)N(CC(=O)Nc1cccnc1)C2=O (centres undefined) | . | / | / | /
COc1ccc(OC)c(N(CCN2C(=O)c3ccccc3C2=O)C(=O)CCl)c1 | . | / | / | /
CC(=O)Nc1ccc(C(=O)CCl)cc1 | . | . | / | .
SMILES | GAA850 FXN act | XBP1 UPR activ | CHOP inh | CHOP UPR activ
CCOc1cc(/C=C2/NC(=O)N(CC(=O)Nc3cccc(C)c3)C2=O)ccc1OCC(N)=O | . | . | . | .
O=C(CSc1nc2ccccc2o1)Nc1nc2ccc(Br)cc2s1 | . | . | 93 | .
COc1ccc(-n2nc(C(=O)Nc3ccc(OC)c(OC)c3)c3c4ccccc4n(C)c3c2=O)cc1 | . | . | 72 | .
Cc1ccc(S(=O)(=O)Nc2ccc(-c3nc4ccc(C)cc4s3)cc2)cc1 | . | . | 87.1 | .
O=C(Cc1cccs1)Nc1cccc(-c2nnc(-c3ccco3)o2)c1 | . | . | . | .
Nc1nn2cc(-c3ccccc3)nc2c2ccccc12 | . | . | . | .
COc1ccc(-c2nc(CSCC(=O)NCc3ccc4c(c3)OCO4)c(C)o2)cc1 | . | . | 80 | .
COc1ccc(N=Cc2c(O)n(-c3cccc(C)n3)c(=O)c3ccccc23)cc1 | . | . | . | .
Cn1c2ccccc2c(=O)c2c(=O)n(Cc3ccco3)c(-c3ccc(C(C)(C)C)cc3)nc21 | / | . | 89 | .
CCc1nc2c(OCc3ccc(C(=O)N(C)C)cc3)cccn2c1N(C)C(=O)Nc1ccccc1OC | . | / | / | /
CCc1cc2c3c(c(=O)oc2cc1O)CCCC3 | . | . | 90 | .
COc1ccc(C(=O)C=Cc2ccc(OCc3ccccc3)c(OC)c2)cc1OC | . | / | / | /
O=C1CCCCC1C(Nc1ccc(Br)cc1)c1ccccc1 (centres undefined) | . | . | 80 | .
CCc1ccccc1NC1c2ccccc2C(=O)N1Cc1ccco1 (centres undefined) | . | . | 75 | .
COC(=O)c1cc(OC)c(OC)cc1NC(=O)c1cccc(C)c1 | . | . | 70 | .
CC(C)(C)C(=O)Nc1sc2c(c1C#N)CCC2 | . | . | . | .
CC(=O)OCc1c(C(F)(F)F)nn(C)c1Oc1cccc(C(F)(F)F)c1 | . | . | 75.4 | .
CCn1c(Cc2ccc(OC)cc2)nnc1SCC(=O)Nc1nc2ccccc2s1 | . | . | 83 | .
Cc1cc(OC(=O)N2CCCCC2)cc(C)c1Cl | . | . | 76.0 | .
O/N=C/c1ccccc1OCc1ccc(Cl)cc1 | . | . | 76.5 | .
Cc1ccc(-c2nnc(N3CCC(C)CC3)c3ccccc23)cc1 | . | . | 84 | .
COc1ccc(C(=O)OCC(=O)c2ccc(CNC(C)=O)s2)cc1 | . | . | / | .
N#Cc1c(C(F)(F)F)cc(C2CC2)nc1N1CCCC1 | . | . | 83.1 | .
CCOc1ccc(NC(=O)Nc2ccc3nsnc3c2)cc1 | . | . | . | .
O=C1CN(C(=O)Cn2ncc(Cl)c(Cl)c2=O)c2ccccc2N1 | . | / | 92 | /
SMILES | GAA850 FXN act | XBP1 UPR activ | CHOP inh | CHOP UPR activ
CCC(C)(C)n1nnnc1C(C(C)C)N(Cc1cccnc1)Cc1ccco1 (centres undefined) | . | . | . | .
CCCCCn1c(SCCc2ccccc2)nc2c1c(=O)[nH]c(=O)n2C | . | . | 93 | .
Cc1ccc(F)c(S(=O)(=O)NC(=O)C2(C)CCN2C(=O)CC(c2ccccc2)c2ccccc2)c1 (centres undefined) | . | / | / | /
CS(=O)(=O)c1ccc2nc(NC(=O)Nc3ccc(Cl)c(Cl)c3)sc2c1 | . | . | . | .
COc1ccc(C(=O)C(C)OC(=O)C2CC3CCCC(C2)C3=O)cc1 (centres undefined) | . | / | / | /
Cn1c(=O)n(Cc2ccccc2)c(=O)c2c1nc1n2CCCN1C1CCCCC1 | . | . | / | .
CN(C)c1nn(C(=O)Nc2cccc(C(F)(F)F)c2)cc1-c1ccccc1 | . | . | 90 | .
COc1ccc(C2(C)NC(=O)N(CC(=O)Nc3ccc(-c4nc5ccc(C)cc5s4)cc3)C2=O)cc1 (centres undefined) | . | . | 71.5 | .
O=C1Cc2c([nH]c3ccc([N+](=O)[O-])cc23)-c2ccccc2N1 | . | / | / | /
